According to ChEMBL document CHEMBL3769384, “Discovery of Tetrahydropyrazolopyridine as Sphingosine 1-Phosphate Receptor 3 (S1P3)-Sparing S1P1 Agonists Active at Low Oral Doses” (J Med Chem, 2016):

Tested on: not listed separately
Experiment: Lipophilicity, log D of the compound at pH 7.4 by chromatography
Type: physicochemical
Conditions: buffer

chromatographic logD	SMILES
3.56	CC(C)Oc1ccc(-c2nnc(-n3cc4c(n3)CCN(CCCC(=O)O)C4)s2)cc1Cl
7.04	CC(C)Oc1ccc(-c2nnc(-c3ccnn3C)s2)cc1Cl
3.16	Cc1c(-c2nnc(-c3ccc(OC(C)C)c(Cl)c3)s2)cnn1CCC(=O)O
3.73	Cc1c2c(nn1-c1nnc(-c3ccc(OC(C)C)c(C#N)c3)s1)CCNC2
2.88	Cc1c2c(nn1-c1nnc(-c3ccc(OC(C)C)c(C#N)c3)s1)CCN(CC(=O)O)C2
5	CC(C)Oc1ccc(-c2nnc(-c3cn[nH]c3)s2)cc1Cl
6.18	CC(C)Oc1ccc(-c2nnc(-n3cncn3)s2)cc1Cl
5.45	Cc1[nH]ncc1-c1nnc(-c2ccc(OC(C)C)c(Cl)c2)s1
4.23	Cc1c2c(nn1-c1nnc(-c3ccc(OC(C)C)c(C#N)c3)s1)CNCC2
4.3	Cc1nn(-c2nnc(-c3ccc(OC(C)C)c(Cl)c3)s2)c(C)c1CCC(=O)O

Target: T1, Sphingosine 1-phosphate receptor 1 (Homo sapiens, UniProt P21453)
Experiment: Agonist activity at human S1P1 receptor expressed in RH7777 cells by [35S]GTP-gammaS accumulation assay
Type: cell-based
Conditions: not given
How it was run: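 RH7777 S1P1 membranes (1.5 µg/well) precoupled 30 min on ice to WGA SPA beads in 20 mM HEPES, 10 mM MgCl2, 100 mM NaCl, pH 7.4, with 10 µM GDP and 90 µg/mL saponin (final). 0.5 nM [35S]GTPγS final added to compound; plates read immediately by scintillation proximity.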

T1 sequence (P21453 whole entry): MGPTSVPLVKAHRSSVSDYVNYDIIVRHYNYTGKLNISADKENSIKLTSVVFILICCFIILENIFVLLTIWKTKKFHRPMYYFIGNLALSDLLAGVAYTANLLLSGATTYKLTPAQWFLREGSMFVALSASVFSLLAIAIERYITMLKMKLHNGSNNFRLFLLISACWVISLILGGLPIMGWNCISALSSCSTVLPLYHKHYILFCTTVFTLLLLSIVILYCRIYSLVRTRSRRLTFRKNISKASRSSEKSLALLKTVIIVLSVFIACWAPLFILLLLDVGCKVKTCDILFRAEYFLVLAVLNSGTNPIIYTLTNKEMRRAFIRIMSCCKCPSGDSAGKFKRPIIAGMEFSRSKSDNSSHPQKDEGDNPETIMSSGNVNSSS

EC50 [nM]	SMILES
100	CC(C)Oc1ccc(-c2nnc(N3CCc4cc(CCC(=O)O)ccc43)s2)cc1Cl
3980	CC(C)Oc1ccc(-c2nnc(N3CCC(N4CCCC(C(=O)O)C4)CC3)s2)cc1Cl (configuration not stated)
> 31600	CC(C)Oc1ccc(-c2nnc(NCCNCCC(=O)O)s2)cc1Cl
251	CC(C)Oc1ccc(-c2nnc(N3CCOc4c(CCC(=O)O)cccc43)s2)cc1Cl
6310	CC(C)Oc1ccc(-c2nnc(N3CCNCC3)s2)cc1Cl
12.6	CC(C)Oc1ccc(-c2nnc(-n3cc4c(n3)CCN(CCCC(=O)O)C4)s2)cc1Cl
251	CC(C)Oc1ccc(-c2nnc(-c3ccnn3C)s2)cc1Cl
2510	Cc1c(-c2nnc(-c3ccc(OC(C)C)c(Cl)c3)s2)cnn1CCC(=O)O
100	Cc1c2c(nn1-c1nnc(-c3ccc(OC(C)C)c(C#N)c3)s1)CCNC2
631	CC(C)Oc1ccc(-c2nnc(-c3cn[nH]c3)s2)cc1Cl
> 31600	CC(C)Oc1ccc(-c2nnc(NCCN)s2)cc1Cl
501	CC(C)Oc1ccc(-c2nnc(-n3cncn3)s2)cc1Cl
126	Cc1[nH]ncc1-c1nnc(-c2ccc(OC(C)C)c(Cl)c2)s1
1580	CC(C)Oc1ccc(-c2nnc(NC3=CCNCC3)s2)cc1Cl
39.8	Cc1nn(-c2nnc(-c3ccc(OC(C)C)c(Cl)c3)s2)c(C)c1CCC(=O)O
2510	CC(C)Oc1ccc(-c2nnc(NC3CCN(CC(=O)O)CC3)s2)cc1Cl
1260	CC(C)Oc1ccc(-c2nnc(Nc3ccc(CC(=O)O)cc3)s2)cc1Cl

Target: Sphingosine 1-phosphate receptor 3 (Homo sapiens, UniProt Q99500)
Experiment: Agonist activity at human S1P3 receptor expressed in RBL cells by [35S]GTP-gammaS accumulation assay
Type: cell-based
Conditions: not given
How it was run: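 Sucrose-gradient-purified RBL S1P3 membranes (0.44 µg/well) precoupled 30 min on ice to WGA SPA beads with 2 µg/well saponin in HEPES/MgCl2/NaCl buffer pH 7.4. 5 µM GDP final and 0.3 nM [35S]GTPγS final added, then dispensed onto compound in DMSO. Read by scintillation proximity after 3 h at room temperature.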

Sequence of Sphingosine 1-phosphate receptor 3 (Q99500 whole entry): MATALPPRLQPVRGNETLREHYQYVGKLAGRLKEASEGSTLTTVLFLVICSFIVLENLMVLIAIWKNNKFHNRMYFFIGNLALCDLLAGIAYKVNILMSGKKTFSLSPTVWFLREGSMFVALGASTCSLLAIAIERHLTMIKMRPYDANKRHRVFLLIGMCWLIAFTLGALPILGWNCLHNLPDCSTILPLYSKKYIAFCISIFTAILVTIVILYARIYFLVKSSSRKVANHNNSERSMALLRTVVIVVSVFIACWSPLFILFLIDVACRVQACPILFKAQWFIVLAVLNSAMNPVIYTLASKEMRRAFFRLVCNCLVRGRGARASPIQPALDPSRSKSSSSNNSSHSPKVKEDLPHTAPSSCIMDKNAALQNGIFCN

EC50 [nM]	SMILES
> 31600	CC(C)Oc1ccc(-c2nnc(-n3cc4c(n3)CCN(CCCC(=O)O)C4)s2)cc1Cl
> 31600	CC(C)Oc1ccc(-c2nnc(-c3ccnn3C)s2)cc1Cl
> 31600	Cc1c(-c2nnc(-c3ccc(OC(C)C)c(Cl)c3)s2)cnn1CCC(=O)O
> 31600	Cc1c2c(nn1-c1nnc(-c3ccc(OC(C)C)c(C#N)c3)s1)CCNC2
> 31600	Cc1c2c(nn1-c1nnc(-c3ccc(OC(C)C)c(C#N)c3)s1)CCN(CC(=O)O)C2
> 31600	CC(C)Oc1ccc(-c2nnc(-c3cn[nH]c3)s2)cc1Cl
> 31600	CC(C)Oc1ccc(-c2nnc(-n3cncn3)s2)cc1Cl
> 31600	Cc1[nH]ncc1-c1nnc(-c2ccc(OC(C)C)c(Cl)c2)s1
> 31600	Cc1c2c(nn1-c1nnc(-c3ccc(OC(C)C)c(C#N)c3)s1)CNCC2
> 31600	Cc1nn(-c2nnc(-c3ccc(OC(C)C)c(Cl)c3)s2)c(C)c1CCC(=O)O

Target: T1, Sphingosine 1-phosphate receptor 1
Experiment: Agonist activity at human S1P1 receptor expressed in CHO-K1 EDG1 cells by beta-arrestin recruitment assay
Type: cell-based
Conditions: not given
How it was run: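 CHO-K1 cells stably expressing beta-arrestin 2 and S1P1 fused to complementing beta-galactosidase fragments; grown to 80% confluency, harvested enzyme-free, resuspended in HEPES/BSA assay buffer pH 7.4. Cells at 1x10^4/well added to compound in DMSO, 90 min at 37°C/5% CO2, then 15 min at room temperature; chemiluminescent detection mix 60 min at room temperature, luminescence read.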

EC50 [nM]	SMILES
5.01	CC(C)Oc1ccc(-c2nnc(-n3cc4c(n3)CCN(CCCC(=O)O)C4)s2)cc1Cl
63.1	Cc1c2c(nn1-c1nnc(-c3ccc(OC(C)C)c(C#N)c3)s1)CCNC2
100	Cc1c2c(nn1-c1nnc(-c3ccc(OC(C)C)c(C#N)c3)s1)CCN(CC(=O)O)C2
158	Cc1c2c(nn1-c1nnc(-c3ccc(OC(C)C)c(C#N)c3)s1)CNCC2
20	Cc1nn(-c2nnc(-c3ccc(OC(C)C)c(Cl)c3)s2)c(C)c1CCC(=O)O
